Pf gametocyte: late stage P. falciparum gametocyte viability inhibitors, primary screen, ATP luminescence, HTS. actives 0.065% (n = 150,000). P. falciparum stage V gametocytes, 24 h. inhibition, % at 10.9 µM;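 active = inhibition above the mean plus 3 SD of compounds within the control limits, set per campaign, cut at about 38% in these data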
Wee1 stabilizer: Wee1 degradation inhibitors, primary screen, cell-based, HeLa, Wee1K328M-luciferase, luminescence | AID 1321, 2008 | actives 1.2% (n = 220,000) | HeLa Luc-Wee1K328M stability; 100% = proteasome inhibitor MG132 effect | Wee1-like protein kinase (Homo sapiens), P30291 | reporter increase, % at 5 µM;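 active = activation above the mean of all tested compounds plus 3 SD, set per screening run, cut at about 8.8% in these data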;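 also: cells exposed to compound for 20 h before luminescence read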
L929 necroptosis: inhibitors of zVAD-triggered necroptosis, primary screen, L929 cells | L929 zVAD necroptosis rescue, ATP luminescence, 24 h; with zVAD 60 µM | AID 1377, 2008 | viability rescue, % at 10 µM | actives 0.38% (n = 220,000);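 active = activation, scaled between plate controls, above about 75%, limit read from the data; inactive = activation under that limit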
RBBP9 inhibitor: human RBBP9 inhibitors, primary screen, biochemical, fluorescence polarization, FP-Rh probe, HTS; inhibition, % at 7.94 µM; Serine hydrolase RBBP9 (Homo sapiens), O75884; recombinant RBBP9; actives 0.2% (n = 220,000);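 active = inhibition above the campaign mean of all tested compounds plus 3 SD, cut at about 14% in these data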
Target sequence (O75884 whole entry, looked up): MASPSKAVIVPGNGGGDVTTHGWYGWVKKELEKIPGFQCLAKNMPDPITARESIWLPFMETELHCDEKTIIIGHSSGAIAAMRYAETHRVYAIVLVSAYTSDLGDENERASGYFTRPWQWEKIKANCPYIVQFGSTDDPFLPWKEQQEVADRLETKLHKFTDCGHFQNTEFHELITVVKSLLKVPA
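Test system: recombinant human RBBP9. Quantity: 2.5 µM RBBP9 dispensing solution, before mixing. Detection: FP readout at 525/598 nm. Reagent: Serine-hydrolase probe FP-Rh, 375 nM pre-mixing. Measure: % inhibition. Control set: DMSO-treated enzyme wells and wells lacking RBBP9. Buffer or medium: Tris-NaCl-Pluronic buffer, pH 8.0. Times: preincubation 30 min plus labeling 45 min at 25 °C.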
TNF necrop inh: inhibitors of TNF-alpha triggered necroptosis, primary screen, cell-based, Jurkat FADD-/-, single concentration | actives 0.068% (n = 220,000) | activation (protection from cell death), % at 10 µM | Jurkat FADD-/- TNF necroptosis rescue, ATP luminescence, 24 h; 0 = TNF only, 100 = no-TNF cells;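 active = activation, meaning protection from cell death, of at least 50% relative to plate controls; inactive = activation below 50%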;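 also: necroptosis triggered by 40 ng/mL TNF-alpha added together with compound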
Calpain2 inh: inhibitors of pig calpain II, primary screen, biochemical, fluorogenic peptide substrate, 1536-well; AID 1236, 2008; actives 0.37% (n = 220,000); inhibition, % at 16 µM; purified calpain II, 30 min;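 active = inhibition above about 50%, limit read from the data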
Hits are given with their value; n = inactive; x = no result given; ! = repeats disagree. The list is not random: actives were taken first. Their share in the collection is about 2.1%.

SMILES	Pf gametocyte	Wee1 stabilizer	L929 necroptosis	RBBP9 inhibitor	TNF necrop inh	Calpain2 inh
OC(C#CCN1CCCC1)(c1ccccc1)c1cccnc1 (stereo not drawn)	n	10.1	n	n	n	n
COc1ccccc1-c1oc2ccccc2c1C#CC(C)(C)O	n	x	x	x	x	x
Cn1nc(C(=O)Nc2ccc(S(=O)(=O)N3CCCCC3)cc2)c2ccccc2c1=O	x	n	n	n	n	51
O=C(CCn1c(=O)c2ccccc2n(CC(=O)NC2CCCC2)c1=O)NCc1ccco1	n	n	n	n	n	n
C/C(CCS(=O)(=O)c1ccccc1)=N/O	38.2	n	n	n	n	n
CC(=O)Nc1ccc(NC(=O)COc2ccc(Br)cc2C)cc1	n	n	n	n	n	n
COc1ccc(CNC(=O)CCCn2nc([N+](=O)[O-])cc2C)cc1	n	n	n	n	n	60
COc1cccc(CN(CC2CCCO2)S(=O)(=O)c2ccc(S(=O)(=O)N(C)C)cc2)c1 (stereo not drawn)	x	n	n	n	n	n
Cc1nn(-c2ccccn2)c2nc(-c3cccs3)cc(C(=O)NCc3ccco3)c12	x	n	n	n	n	n
COCc1cc(=O)[nH]c(Nc2nc3ccc(C)cc3o2)n1	x	8.9	n	n	n	n
COc1cc(C2NC(=S)NC(C)=C2C(=O)Nc2ccc(C)cc2)ccc1O (stereo not drawn)	n	n	n	n	n	n
O=C(CCCn1c(=O)[nH]c2ccsc2c1=O)N1CCN(c2ccccn2)CC1	x	10.8	n	n	n	n
CC(NCc1ccc(OCC(N)=O)cc1)C12CC3CC(CC(C3)C1)C2 (stereo not drawn)	n	x	x	x	x	x
Oc1ccc2oc3c(c2c1C=NCc1ccncc1)CCCC3	n	25	n	n	n	n
CC1(C)C(=O)OC(c2cccn2-c2ccc([N+](=O)[O-])cc2)C2(CCCCC2)C1=O (stereo not drawn)	x	n	n	n	n	n
CCc1ccc(/C=N/NC(=O)c2ccccn2)cc1	n	n	n	n	n	n
Cc1ccc2cc(CCNC(=O)c3cc4ccccc4o3)c(=O)[nH]c2c1C	x	n	n	n	n	54.1
Cc1ccc(CNC(=O)CNC(=S)N(Cc2ccccc2)Cc2ccccc2F)cc1	n	n	n	n	n	n
O=C(NNC(=S)NC(=O)c1ccco1)c1ccc(F)cc1	n	10	n	n	n	n
O=C(COc1ccc([N+](=O)[O-])cc1)NN=C1CCCC1	x	n	n	n	n	n
CCN(C(=O)COC(=O)c1cc(-c2ccccc2)nc2ccc(Br)cc12)C1CCS(=O)(=O)C1 (stereo not drawn)	x	9.2	n	n	n	n
O=C(Nc1ccc(CN2CCOCC2)cc1)c1cc2ccccc2o1	x	10	n	n	n	n
CN1CCN(C(=O)c2cnn3c(C(F)(F)F)cc(-c4ccc5c(c4)OCO5)nc23)CC1	n	n	n	n	n	n
COc1ccc2[nH]c3c4c(ccc3c2c1)C(=O)C=CC4=O	x	13.6	n	83.7	n	n
O=C(CCCn1cnc([N+](=O)[O-])n1)Nc1ccc(Cl)cc1Cl	n	n	n	n	n	n
SMILES	Pf gametocyte	Wee1 stabilizer	L929 necroptosis	RBBP9 inhibitor	TNF necrop inh	Calpain2 inh
O=c1[nH]c(=O)n(-c2cc(Br)c(O)c(Br)c2)cc1Br	n	x	x	x	x	x
Cn1cc(C(c2ccccc2OCC(=O)O)c2cn(C)c3ccccc23)c2ccccc21	n	x	x	x	x	x
Cc1cc(=O)[nH]c(SCc2cccc3cccnc23)n1	n	10.7	n	n	n	n
CCCn1c(C)cc(C(=O)COC(=O)c2cc(S(=O)(=O)NCC(C)C)c(Cl)cc2Cl)c1C	n	n	n	n	n	n
COC(C(=O)Nc1ccccc1F)c1ccccc1 (stereo not drawn)	n	n	n	n	84	n
Cc1cc(NC(=O)c2cc3n(n2)C(C(F)(F)F)CC(c2ccco2)N3)no1 (stereo not drawn)	x	9.9	n	n	n	n
CSc1nc(Oc2ccc(Cl)cc2)c2sccc2n1	x	n	n	n	n	n
CCCC1=NN(C(=O)Cc2ccc(OC)c(OC)c2)C(O)(C(F)(F)F)C1 (stereo not drawn)	n	n	n	n	n	n
COC(=O)c1ccccc1NC(=O)N1CCN(C/C=C/c2ccccc2)CC1	n	10	n	n	n	n
Cc1nnc(Oc2ccccc2F)c2ccccc12	n	n	n	n	n	61
C/C(CS(=O)(=O)c1ccccc1)=N\O	x	n	n	n	n	n
Nc1ccc(C(=O)OCC(=O)Nc2ccc3c(c2)OCO3)cc1[N+](=O)[O-]	n	11	n	n	n	n
CCN(CC)CC(=O)Nc1ccc2c(c1)Nc1ccccc1CC2	n	n	84	n	n	n
CC(C)CC1CCCCC1OC(=O)C[N+]1(C)CCCCC1 (stereo not drawn)	n	n	n	n	n	n
Cn1c(O)c(/C=C2\C=NN=C2c2ccccc2)sc1=S	n	9.6	n	n	n	n
CC1Cc2ccccc2N1C(=O)C1CCCN(S(=O)(=O)c2cccc3nsnc23)C1 (stereo not drawn)	n	n	n	n	n	54.8
O=C(N=Nc1c(O)[nH]c2ccc([N+](=O)[O-])cc12)c1cc(-c2ccccc2Cl)nc2ccccc12	x	n	n	n	n	69
Cc1cccc(C)c1N1CCN(C(=O)N2CCOCC2)CC1	n	n	n	n	n	n
O=C(Nc1nnc(-c2ccc(Cl)cc2)o1)Nc1ccccc1F	n	13	n	n	n	n
COc1ccc(S(=O)(=O)N2CCCC(C(=O)NCc3ccccn3)C2)cc1Cl (stereo not drawn)	n	n	n	n	n	n
O=C(CSc1nnc(C2CC2)n1-c1ccccc1)NCCc1ccccc1	n	n	n	n	n	n
COc1ccc(C(=NNc2ccccc2C(=O)O)c2ccc(OC)cc2)cc1	52.7	n	n	n	n	n
Cc1ccc(-c2nnn(CC(=O)N(CC3CCCO3)C(C(=O)NC3CCCC3)c3ccc(O)cc3)n2)o1 (stereo not drawn)	n	10	n	n	n	n
CCOC(=O)c1[nH]c2ccccc2c1NC(=S)Nc1cccc(C)c1	x	9.3	n	n	n	n
C[C@@H]1CCC(=O)N(CC[C@H](Sc2ccccc2)c2ccccc2)CC1	n	x	x	x	x	x
CN(Cc1ccsc1)C(=O)CCc1nnc(Cc2c[nH]c3ccccc23)o1	n	n	n	n	n	n
Cc1cc(C)n(Cc2ccc(C(=O)NCc3ccco3)o2)n1	x	n	n	n	n	n
CN(CC(=O)Nc1ccc2c(c1)CCC2)CC(=O)Nc1ccccc1Br	39	n	n	n	n	n
O=C(c1ccc(-c2ccc([N+](=O)[O-])cc2Cl)o1)N1CCOCC1	n	11	n	n	n	n
